Among all 360,000 compounds or so, about 740 (0.21%) were called active.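 Rule for the calls: active = mean lysis activity across replicates of at least 80%, whatever share of replicates individually reach that level; inactive = mean lysis activity below 80%.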 The list comes from a sample in which actives are over-represented; it also holds similar structures and randomly drawn compounds.
Assay: Cryptococcus neoformans cell lysis inducers, primary screen, AK release luminescence, single concentration (AID 651654)
Conditions: C. neoformans lysis, adenylate kinase release luminescence, 4 h; at 15 µM; stronger effect = higher value; normalised: neutral wells 0, clomiphene wells 100
Summary of the method: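 Test system: log-phase Cryptococcus neoformans yeast cells; Quantity: yeast cell density of 5 × 10^6 cells/mL; Buffer or medium: YPD; Doses: single compound concentration per well; Timing: 4 h at 37 °C static, read 1 h later; Measured by: AK luminescence; Read-out basis: lysis from increased AK signal; Control set: Clomiphene as positive control.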
In the case of `C/C=C/c1ccc2c(c1)O[C@@H](CN(C)S(=O)(=O)c1ccc(F)cc1)[C@@H](C)CN([C@H](C)CO)S2(=O)=O`, the lysis activity is reported as 3% (inactive). With `C[C@H](CO)N1C[C@H](C)[C@@H](CN(C)Cc2ccc(C(=O)Nc3ccccc3N)cc2)Oc2c(NC(=O)C3CC3)cccc2C1=O` the lysis activity was -0.959% (inactive). With `CN1c2ccc(-c3ccccc3)cc2[C@H]2[C@H](CCN2C(=O)c2ccc3c(c2)OCO3)[C@H]1CO` the lysis activity was -10.3% (inactive). In the case of `C[C@@H]1CCCCO[C@@H](CN(C)S(C)(=O)=O)[C@H](C)CN([C@@H](C)CO)C(=O)c2cc(NS(=O)(=O)c3cccs3)ccc2O1`, the lysis activity is reported as 0.965% (inactive). For `CO[C@@H]1CN(C)C(=O)c2ccc(NC(=O)C3CC3)cc2OC[C@@H](C)N(CC2CCOCC2)C[C@H]1C`, the lysis activity was 61.5% (inactive). For `C[C@H](CO)N1C[C@H](C)[C@@H](CN(C)S(=O)(=O)c2ccc(Cl)cc2)Oc2ccc(NS(C)(=O)=O)cc2CC1=O`, the lysis activity was -5.34% (inactive). For `COc1ccccc1-c1ccc2n(c1=O)C[C@@H]1[C@@H](CO)[C@H](C(=O)NCc3ccccc3Cl)N[C@H]21`, the lysis activity was -0.428% (inactive). For `COc1cccc(C(=O)Nc2ccc3c(c2)C(=O)N(C)C[C@@H](OC)[C@@H](C)CN(C)[C@@H](C)CO3)c1`, the lysis activity was -1.94% (inactive). For `CO[C@@H]1CN(C)C(=O)c2ccc(NS(C)(=O)=O)cc2OC[C@@H](C)N(CC2CC2)C[C@@H]1C`, the lysis activity was 2.22% (inactive). In the case of `COc1cccc(S(=O)(=O)N[C@H]2CC[C@@H](CC(=O)NCc3ccc(F)cc3)O[C@@H]2CO)c1`, the lysis activity is reported as 3.95% (inactive). With `C[C@@H]1CN([C@H](C)CO)C(=O)c2cc(NC(=O)CCCN(C)C)ccc2O[C@H]1CN(C)Cc1ccc(C(=O)O)cc1` the lysis activity was -1.44% (inactive). With `COc1ccc(S(=O)(=O)N(C)C[C@H]2Oc3ccc(NC(=O)Nc4c(C)noc4C)cc3C(=O)N([C@H](C)CO)C[C@H]2C)cc1` the lysis activity was -3.44% (inactive). With `CC(=O)N1[C@H](CN(CC2CCC2)C(=O)CN(C)C)[C@@H](c2ccccc2)[C@@H]1CO` the lysis activity was -2.74% (inactive). For `CO[C@@H](CN(C)C(=O)Nc1ccc(F)cc1)[C@H](C)CN(Cc1ccccc1Cl)[C@@H](C)CO`, the lysis activity was 13.4% (inactive). For `C[C@H](CO)N1C[C@H](C)[C@@H](CN(C)CC2CCOCC2)Oc2ncc(C#Cc3ccc(F)cc3)cc2C1=O`, the lysis activity was 1.59% (active). With `COCC(=O)Nc1ccc2c(c1)C(=O)N(C)[C@@H]1CC[C@@H](CC(=O)NCc3cccc(F)c3)O[C@@H]1CO2` the lysis activity was 1.56% (inactive). In the case of `N#C[C@@H]1[C@@H](c2ccc(-c3ccccc3)cc2)[C@@H](CO)N1C(=O)Cc1ccccc1`, the lysis activity is reported as 0.072% (inactive). In the case of `CCN(C[C@H]1[C@H](c2ccccc2)[C@H](CO)N1C(=O)C1CC1)C(=O)NC1CCCC1`, the lysis activity is reported as 3.3% (inactive). For `COc1ccccc1S(=O)(=O)N[C@@H]1CC[C@@H](CCn2cc(C3CCCCC3)nn2)O[C@H]1CO`, the lysis activity was 18.5% (inactive). In the case of `Cc1noc(C)c1S(=O)(=O)Nc1ccc2c(c1)C(=O)N([C@@H](C)CO)C[C@H](C)[C@H](CN(C)CC1CCCCC1)OCCCC[C@H](C)O2`, the lysis activity is reported as 1.9% (inactive). With `C[C@@H](NC(=O)C[C@@H]1C=C[C@@H](NC(=O)CN2CCOCC2)[C@H](CO)O1)c1ccccc1` the lysis activity was 13.5% (inactive). In the case of `O=C(C1CCC1)N1CCCCN2[C@H](CO)[C@H](c3ccc(-c4cccc(F)c4)cc3)[C@H]2C1`, the lysis activity is reported as 4.53% (inactive). With `O=C(Nc1ccc(F)cc1)N1C[C@H]2[C@@H](c3ccccc31)[C@@H](CO)N2Cc1cocn1` the lysis activity was 94.8% (active). For `C[C@H](CO)N1C[C@H](C)[C@@H](CN(C)C(=O)C2CCOCC2)Oc2cc(-c3ccc(C(=O)N(C)C)cc3)ccc2S1(=O)=O`, the lysis activity was -2.86% (inactive). With `C[C@H](CO)N1C[C@H](C)[C@@H](CN(C)Cc2ccccc2C(F)(F)F)OCc2cn(nn2)CCCC1=O` the lysis activity was -8.12% (inactive). With `O=C(C[C@H]1CC[C@H]2[C@@H](COC[C@H](O)CN2C(=O)Nc2ccc(Cl)cc2)O1)NCC1CC1` the lysis activity was -8.94% (inactive). With `CC(=O)N(C)C[C@@H]1Oc2cc(-c3cncnc3)ccc2S(=O)(=O)N([C@@H](C)CO)C[C@H]1C` the lysis activity was 0.747% (inactive). For `COC(=O)C[C@H]1C[C@H]2c3cc(NC(=O)Nc4ccccc4F)ccc3O[C@H]2[C@H](CO)O1`, the lysis activity was 11.5% (inactive). For `COCC#Cc1cnc2c(c1)C(=O)N([C@@H](C)CO)C[C@H](C)[C@@H](CN(C)Cc1ccccc1)O2`, the lysis activity was -2.83% (inactive). In the case of `C[C@@H]1CCCCO[C@H](CN(C)C)[C@H](C)CN([C@@H](C)CO)C(=O)c2cc(NS(=O)(=O)c3cn(C)cn3)ccc2O1`, the lysis activity is reported as -0.536% (inactive). For `O=C(c1ccccc1)N1CC[C@H]2[C@H](CO)Nc3ccc(-c4ccc(F)cc4)cc3[C@H]21`, the lysis activity was 21.5% (inactive). With `CNC[C@H]1Oc2ccc(NS(=O)(=O)c3ccc(F)cc3)cc2C(=O)N([C@@H](C)CO)C[C@@H]1C` the lysis activity was 3.02% (inactive). In the case of `CO[C@@H]1CN(C)C(=O)c2cc(NC(=O)Nc3ccc(F)cc3)ccc2OC[C@@H](C)NC[C@@H]1C`, the lysis activity is reported as -3.48% (inactive). In the case of `COc1ccc(S(=O)(=O)N(C)C[C@@H]2Oc3ccc(NC(=O)CCC(F)(F)F)cc3C(=O)N([C@@H](C)CO)C[C@H]2C)cc1`, the lysis activity is reported as 2.26% (inactive). With `O=C(C[C@@H]1C[C@@H]2c3cc(NS(=O)(=O)c4ccc(F)cc4)ccc3O[C@@H]2[C@@H](CO)O1)NCc1ccncc1` the lysis activity was -3.62% (inactive). For `Cc1cc(C(=O)Nc2ccc3c(c2)C(=O)N(C)[C@@H]2CC[C@H](CC(=O)NC4CCCC4)O[C@@H]2CO3)no1`, the lysis activity was 3.44% (inactive). For `C/C=C/c1ccc([C@H]2[C@@H](CO)N(C(C)=O)[C@H]2CN(C)S(C)(=O)=O)cc1`, the lysis activity was -1.56% (inactive). For `O=C(C[C@H]1CC[C@H](NC(=O)C2CCC2)[C@@H](CO)O1)Nc1nccs1`, the lysis activity was 5.79% (inactive). For `COc1ccc(NC(=O)Nc2ccc3c(c2)C(=O)N([C@H](C)CO)C[C@@H](C)[C@H](CN(C)C(=O)Nc2ccc(C(F)(F)F)cc2)OCCCC[C@@H](C)O3)cc1`, the lysis activity was 1.63% (inactive). With `C[C@H](CO)N1C[C@H](C)[C@@H](CN(C)C)Oc2cc(C#Cc3ccccc3)ccc2S1(=O)=O` the lysis activity was 0.917% (inactive). For `COc1ccccc1NC(=O)N[C@H]1CC[C@H](CCn2cc(-c3cccnc3)nn2)O[C@@H]1CO`, the lysis activity was -0.992% (inactive). For `Cc1noc(C)c1NC(=O)Nc1ccc2c(c1)C(=O)N([C@@H](C)CO)C[C@H](C)[C@H](CN(C)S(=O)(=O)c1ccc(Cl)cc1)O2`, the lysis activity was 96.2% (active). With `O=C(C[C@@H]1C[C@H]2c3cc(NC(=O)C4CCOCC4)ccc3O[C@H]2[C@@H](CO)O1)NCCN1CCCCC1` the lysis activity was 60.8% (inactive).

From PubChem BioAssay AID651654 (Broad Institute, 2012)
